From ChEMBL document CHEMBL1671806, “New imidazolidinedione derivatives as antimalarial agents” (Bioorg Med Chem, 2011) come the findings set out here.

Calls of active or inactive are those of the source. Bounds are passed on as bounds.

In data set [1] the test system is Plasmodium cynomolgi. Nature of the data set: Antiplasmodial activity against Plasmodium cynomolgi sporozoites infected in Rhesus monkey assessed as relapse time at 10 mg/kg/day, po administered for 7 consecutive days.
For data set [2], the system named is Plasmodium berghei. Nature of the data set: Antiplasmodial activity against Plasmodium berghei sporozoites infected in orally dosed mouse administered for three consecutive days one day before infection. It is filed as functional. The following applies: po, 24 h, read-out: MED. In outline:
(§1)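 Mice were inoculated with P. berghei sporozoites. For oral dosing, compounds were ground and suspended in hydroxyethylcellulose plus Tween 80; for sc dosing, they were suspended in peanut oil. Doses were given once daily on three consecutive days: the day before, 4 h before, and the day after inoculation. Several dose levels were used, up to 320 mg/kg/day. Cure was scored.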

Data set [3] deals with Plasmodium cynomolgi. Briefly: Antiplasmodial activity against Plasmodium cynomolgi sporozoites infected in Rhesus monkey assessed as delay in detection of parasites in blood at 50 mg/kg/day, po administered for three consecutive days before infection. The format is functional.
The species named for data set [4] is Homo sapiens. Briefly: Metabolic stability in human liver microsome by LC-MS/MS method. The following applies: liver microsomes. For orientation: Liver microsomes are a subcellular fraction often used to study metabolism.
For data set [5], the system named is Plasmodium cynomolgi. Nature of the data set: Antiplasmodial activity against Plasmodium cynomolgi sporozoites infected in Rhesus monkey assessed as delay in detection of parasites in blood at 30 mg/kg/day, im administered for three consecutive days before infection. The settings on record: route intramuscular. It is filed as functional.
A short description of data set [6]: Toxicity in Plasmodium berghei sporozoites infected orally dosed mouse administered for three consecutive days one day before infection. The format is organism-based. The following applies: in vivo, po. In outline: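 Mice received P. berghei sporozoites. Each compound was ground and suspended in hydroxyethylcellulose plus Tween 80, then given orally at several dose levels up to 320 mg/kg/day. Dosing was once daily for three consecutive days: the day before, 4 h before, and the day after sporozoite inoculation.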

Data set [7] concerns Plasmodium cynomolgi. Nature of the data set: Antiplasmodial activity against Plasmodium cynomolgi sporozoites infected in Rhesus monkey assessed as duration for detection of parasites in blood at 50 mg/kg/day, po administered for three consecutive days before infection (reference value: 8 days). The format is functional.
For data set [8], the system named is Plasmodium falciparum. Nature of the data set: Antimicrobial activity against Plasmodium falciparum D6 by microdilution method. The settings on record: Plasmodium falciparum, D6; read-out: IC50. It is filed as functional, organism-based. (In general: Broth dilution looks for growth in wells or tubes with falling amounts of substance.)
Data set [9] is filed under the species Mus musculus. Nature of the data set: Metabolic stability in mouse liver microsome by LC-MS/MS method. The settings on record: liver microsomes.
Data set [10] has as its system Plasmodium cynomolgi. Briefly: Antiplasmodial activity against Plasmodium cynomolgi sporozoites infected in Rhesus monkey assessed as duration for detection of parasites in blood at 30 mg/kg/day, im administered for three consecutive days before infection (reference value: 8 days). It is filed as functional. The settings on record: route intramuscular.
Data set [11] relates to Plasmodium falciparum. Briefly: Antimicrobial activity against Plasmodium falciparum W2 by microdilution method. The following applies: Plasmodium falciparum, W2; read-out: IC50. The format is functional, organism-based.
Data set [12] concerns Plasmodium berghei. Nature of the data set: Antiplasmodial activity against Plasmodium berghei sporozoites infected in orally dosed mouse assessed as cure from infection 160 mg/kg/day, po administered for three consecutive days before infection measured after at day 31. It is filed as functional, organism-based. The method, boiled down:
as §1

The test system of data set [13] is Plasmodium cynomolgi. Nature of the data set: Antiplasmodial activity against Plasmodium cynomolgi sporozoites infected in Rhesus monkey assessed as delay in detection of parasites in blood at 1.78 mg/kg/day, po administered for three consecutive days before infection. The format is functional.
The test system of data set [14] is Plasmodium cynomolgi. Nature of the data set: Antiplasmodial activity against Plasmodium cynomolgi sporozoites infected in Rhesus monkey assessed as duration for detection of parasites in blood at 1.78 mg/kg/day, po administered for three consecutive days before infection (reference value: 8 days). It is filed as functional.
Data set [15] has as its system Plasmodium cynomolgi. Nature of the data set: Antiplasmodial activity against Plasmodium cynomolgi sporozoites infected in Rhesus monkey assessed as delay in detection of parasites in blood at 0.316 mg/kg/day, po administered for three consecutive days before infection. It is filed as functional.
Data set [16] has as its system Plasmodium cynomolgi. Briefly: Antiplasmodial activity against Plasmodium cynomolgi sporozoites infected in Rhesus monkey assessed as duration for detection of parasites in blood at 0.316 mg/kg/day, po administered for three consecutive days before infection (reference value: 8 days). The format is functional.

As for `CCN(CC)CCCC(C)Nc1ccnc2cc(Cl)ccc12` (stereo unspecified) [CHLOROQUINE], the Time in data set [1] was 11 days.

As a reminder, the half-life is the time needed for the level to fall by half in the phase considered. As a reminder, the IC50 is the concentration at which inhibition is half-maximal. `CC(C)N/C(=N\C1=NC(=O)C(=O)N1C(C)C)Nc1ccc(Cl)c(Cl)c1`: the minimal effective dose in [2] was determined as 160 mg/kg/day. Further, the Time in [3] was found to be 3 days; in data set [5], 54 days; in data set [7], 11 days; in data set [10], 62 days. The half-life in data set [4] and in data set [9] was over 1 h each time. Also, in data set [6], the MTD at 3 days was at least 160 mg/kg/day. Further, the concentration for half-maximal inhibition (IC50) in data set [8] and in [11] was over 6 µg/mL in each case. For the same compound, the result in [12] was Active.

As to `COc1cc(NC(C)CCCN)c2ncccc2c1` (stereo unspecified) [PRIMAQUINE], the Time in data set [13] was 5 days; in data set [14] it was 13 days.

Turning to `COc1cc(C)c2c(Oc3cccc(C(F)(F)F)c3)c(OC)cc(NC(C)CCCN)c2n1` (stereo unspecified) [TAFENOQUINE], the Time came to 2 days in [15] and 10 days in [16].
